Among the data in ChEMBL document CHEMBL3739352, “Anticonvulsant activity, crystal structures, and preliminary safety evaluation of N-trans-cinnamoyl derivatives of selected (un)modified aminoalkanols” (Eur J Med Chem, 2016) are Activity and Rm values, retold here.

Series [1] concerns Mus musculus. Briefly: Neurotoxicity in albino Carworth Farms No.1 mouse at 300 mg/kg, ip after 4 hrs by rotarod test. It counts as toxicity, organism-based. The note with it: in vivo. In a few lines:
(§1)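 Mice (albino Carworth Farms No.1) were dosed i.p. at 30, 100 or 300 mg/kg in 0.5% methylcellulose. They were tested 0.5 and 4 h later on a 1-inch knurled rod rotating at 6 rpm. Neurotoxicity was scored if a mouse could not stay on the rod for at least 1 min in each of three trials. Results are given as animals toxic/animals tested, with deaths noted.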
(In general: In the rotarod test animals must keep their balance on a rotating rod.)

A short description of series [2]: Lipophilicity of the compound using 90% methanol in water at 1 mg/ml by RT-TLC analysis. The note with it: buffer. It counts as physicochemical. In a few lines: (§2)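 Reversed-phase TLC with a methanol–water mobile phase at the stated methanol content (v/v). Compounds were spotted from 1 mg/mL methanol solutions after 1 h chamber saturation and located under UV light. Rf was measured and RM = log(1/Rf − 1) calculated.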

The nature of series [3]: Lipophilicity of the compound using 75% methanol in water at 1 mg/ml by RT-TLC analysis. The series is classed as physicochemical. The note with it: buffer. In a few lines:
as §2

The test system of series [4] is Mus musculus. Briefly: Anticonvulsant activity in albino Carworth Farms No.1 mouse assessed as protection against maximal electroshock-induced seizures at 300 mg/kg, ip after 0.5 hrs. The series is classed as functional, organism-based. In a few lines: (§3)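 Mouse i.p. screen in Carworth Farms No.1 albino mice at 30, 100 or 300 mg/kg in 0.5% methylcellulose. Testing was at 0.5 and 4 h after injection, by maximal electroshock or by subcutaneous pentetrazol challenge. Scoring was number protected / number used.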
(In general: The maximal electroshock test induces tonic seizures with an electrical stimulus.)

Series [5] concerns Mus musculus. Briefly: Anticonvulsant activity in albino Carworth Farms No.1 mouse assessed as protection against subcutaneous dosed pentetrazol-induced seizures at 30 mg/kg, ip after 4 hrs. It counts as functional, organism-based. In short, it runs like this: as §3
Series [6] concerns Mus musculus. Briefly: Anticonvulsant activity in albino Carworth Farms No.1 mouse assessed as protection against maximal electroshock-induced seizures at 100 mg/kg, ip after 0.5 hrs. The series is classed as functional, organism-based. In short, it runs like this:
as §3

Series [7] relates to Mus musculus. Briefly: Neurotoxicity in albino Carworth Farms No.1 mouse at 100 mg/kg, ip after 0.5 hrs by rotarod test. The series is classed as toxicity, organism-based. The note with it: in vivo. In a few lines: as §1
Series [8] relates to Mus musculus. The experiment in a line: Anticonvulsant activity in albino Carworth Farms No.1 mouse assessed as protection against maximal electroshock-induced seizures at 300 mg/kg, ip after 4 hrs. The series is classed as functional, organism-based. In short, it runs like this:
as §3

For series [9], the system named is Mus musculus. The experiment in a line: Neurotoxicity in albino Carworth Farms No.1 mouse at 30 mg/kg, ip after 0.5 hrs by rotarod test. It counts as toxicity, organism-based. The note with it: in vivo. In a few lines: as §1
Series [10] relates to Mus musculus. Briefly: Anticonvulsant activity in albino Carworth Farms No.1 mouse assessed as protection against subcutaneous dosed pentetrazol-induced seizures at 300 mg/kg, ip after 4 hrs. It counts as functional, organism-based. In a few lines: as §3
Series [11] has as its system Mus musculus. The experiment in a line: Anticonvulsant activity in albino Carworth Farms No.1 mouse assessed as protection against maximal electroshock-induced seizures at 30 mg/kg, ip after 0.5 hrs. It counts as functional, organism-based. In short, it runs like this: as §3
Series [12] is described as follows: Lipophilicity of the compound at 1 mg/ml by RT-TLC analysis relative to 0% methanol. It counts as physicochemical. As to conditions: methanol/water. In short, it runs like this:
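Reversed-phase TLC used methanol–water mobile phases of 95–65% methanol. Compounds were applied from 1 mg/mL methanol solutions after 1 h chamber saturation, with UV detection. RM = log(1/Rf − 1) was calculated at each methanol level and extrapolated linearly (RM = RM0 + bC) to 0% methanol to give RM0.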

Series [13] relates to Mus musculus. The experiment in a line: Neurotoxicity in albino Carworth Farms No.1 mouse at 100 mg/kg, ip after 4 hrs by rotarod test. The series is classed as toxicity, organism-based. As to conditions: in vivo. In short, it runs like this: as §1
Series [14] has as its system Mus musculus. Briefly: Neurotoxicity in albino Carworth Farms No.1 mouse at 300 mg/kg, ip after 0.5 hrs by rotarod test. The series is classed as toxicity, organism-based. The note with it: in vivo. In short, it runs like this:
as §1

The test system of series [15] is Mus musculus. The experiment in a line: Anticonvulsant activity in albino Carworth Farms No.1 mouse assessed as protection against maximal electroshock-induced seizures at 30 mg/kg, ip after 4 hrs. It counts as functional, organism-based. In short, it runs like this:
as §3

Series [16] has as its system Mus musculus. The experiment in a line: Anticonvulsant activity in albino Carworth Farms No.1 mouse assessed as protection against maximal electroshock-induced seizures at 100 mg/kg, ip after 4 hrs. It counts as functional, organism-based. In short, it runs like this:
as §3

The subject of series [17] is Mus musculus. The experiment in a line: Anticonvulsant activity in albino Carworth Farms No.1 mouse assessed as protection against subcutaneous dosed pentetrazol-induced seizures at 100 mg/kg, ip after 4 hrs. It counts as functional, organism-based. In a few lines: as §3
The subject of series [18] is Mus musculus. The experiment in a line: Neurotoxicity in albino Carworth Farms No.1 mouse at 30 mg/kg, ip after 4 hrs by rotarod test. It counts as toxicity, organism-based. As to conditions: in vivo. In a few lines: as §1
For series [19], the system named is Mus musculus. Briefly: Anticonvulsant activity in albino Carworth Farms No.1 mouse assessed as protection against subcutaneous dosed pentetrazol-induced seizures at 30 mg/kg, ip after 0.5 hrs. The series is classed as functional, organism-based. In short, it runs like this: as §3
For series [20], the system named is Mus musculus. The experiment in a line: Anticonvulsant activity in albino Carworth Farms No.1 mouse assessed as protection against subcutaneous dosed pentetrazol-induced seizures at 100 mg/kg, ip after 0.5 hrs. It counts as functional, organism-based. In a few lines:
as §3

Series [21] in a line: Lipophilicity of the compound using 85% methanol in water at 1 mg/ml by RT-TLC analysis. It counts as physicochemical. The note with it: buffer. In a few lines:
as §2

Series [22] is described as follows: Lipophilicity of the compound using 65% methanol in water at 1 mg/ml by RT-TLC analysis. It counts as physicochemical. The note with it: buffer. In short, it runs like this: as §2
Series [23] has as its system Mus musculus. Briefly: Anticonvulsant activity in albino Carworth Farms No.1 mouse assessed as protection against subcutaneous dosed pentetrazol-induced seizures at 300 mg/kg, ip after 0.5 hrs. The series is classed as functional, organism-based. In a few lines:
as §3

Series [24] can be described thus: Lipophilicity of the compound using 95% methanol in water at 1 mg/ml by RT-TLC analysis. As to conditions: buffer. The series is classed as physicochemical. In short, it runs like this: as §2

The source made the active and inactive calls. The rule behind the calls is not given here.

Take `O=C(/C=C/c1ccccc1)NCCCCCO`: the Activity result with Mus musculus [1], in the series with Mus musculus [7], with Mus musculus [9], in the series on Mus musculus [13], with Mus musculus [14] and with Mus musculus [18] was “Non-toxic” in each case. The Rm in series [2] is reported as -0.52; in series [3], -0.18; in series [12], 1.983; in series [21] it was -0.27; in series [22], 0.19; in series [24], -0.69. The outcome in the series with Mus musculus [4], in the series on Mus musculus [5], in the series with Mus musculus [6], with Mus musculus [8], in the series on Mus musculus [10] and with Mus musculus [11] was inactive. Besides, the outcome in the series on Mus musculus [15], in the series on Mus musculus [16], with Mus musculus [17], in the series on Mus musculus [19], in the series with Mus musculus [20] and with Mus musculus [23] was inactive.
For the compound `CCC(COC(C)=O)NC(=O)/C=C/c1ccccc1` (configuration not stated), the Rm in series [2] is reported as -0.43; in series [3], -0.05; in series [12] it was 2.118; in series [21] it was -0.14; in [22], 0.29; in series [24] it was -0.58. Moreover, the outcome in the series on Mus musculus [4], with Mus musculus [5], in the series with Mus musculus [6], in the series with Mus musculus [8], in the series with Mus musculus [10] and in the series on Mus musculus [11] was inactive. Moreover, the outcome in the series with Mus musculus [15], in the series on Mus musculus [16], in the series with Mus musculus [17], in the series with Mus musculus [19], in the series on Mus musculus [20] and in the series on Mus musculus [23] was inactive. The Activity entry in the series on Mus musculus [7], in the series with Mus musculus [9] and with Mus musculus [14] was “Non-toxic” throughout.
With `COC(=O)C(NC(=O)/C=C/c1ccccc1)C(C)C` (racemic), the Activity entry in the series on Mus musculus [1], in the series with Mus musculus [7], in the series with Mus musculus [9], in the series with Mus musculus [13], in the series with Mus musculus [14] and in the series with Mus musculus [18] was “Non-toxic” each time. Also, the Rm in [2] is recorded as -0.31; in series [3], 0.05; in [12], 2.742; in [21], -0.03; in series [22] it was 0.58; in [24], -0.52. Besides, in the series on Mus musculus [4], the result was Active. Besides, the outcome with Mus musculus [5], in the series with Mus musculus [6], in the series on Mus musculus [8], with Mus musculus [10], with Mus musculus [11] and in the series on Mus musculus [15] was inactive. The outcome in the series with Mus musculus [16], in the series on Mus musculus [17], with Mus musculus [19], with Mus musculus [20] and in the series on Mus musculus [23] was inactive.
For `CC(=O)CNC(=O)/C=C/c1ccccc1`, the Activity entry in the series on Mus musculus [1], with Mus musculus [7], in the series with Mus musculus [9], with Mus musculus [13], in the series on Mus musculus [14] and in the series with Mus musculus [18] was “Non-toxic” throughout. Besides, the Rm in series [2] was -0.52; in [3], -0.21; in series [12], 1.478; in [21] it was -0.33; in [22], 0.05; in [24], -0.63. Also, in the series on Mus musculus [4], the result was Active. The outcome in the series with Mus musculus [5], in the series on Mus musculus [6], in the series with Mus musculus [8], with Mus musculus [10], in the series on Mus musculus [11] and with Mus musculus [15] was inactive. The result with Mus musculus [16], in the series on Mus musculus [17], in the series on Mus musculus [19], with Mus musculus [20] and in the series with Mus musculus [23] was inactive.
In the case of `CC(C)(CO)NC(=O)/C=C/c1ccccc1`, the Activity entry with Mus musculus [1], with Mus musculus [7], with Mus musculus [9], in the series with Mus musculus [13], with Mus musculus [14] and in the series on Mus musculus [18] was “Non-toxic” each time. The Rm in series [2] is on record as -0.5; in [3], -0.14; in series [12] it was 2.151; in series [21], -0.25; in [22] it was 0.29; in series [24], -0.63. Besides, the outcome in the series with Mus musculus [4] and with Mus musculus [23] was Active. Moreover, the result in the series with Mus musculus [5], with Mus musculus [6], with Mus musculus [8], in the series on Mus musculus [10], in the series on Mus musculus [11] and in the series on Mus musculus [15] was inactive. For the same compound, the result in the series with Mus musculus [16], with Mus musculus [17], in the series with Mus musculus [19] and in the series with Mus musculus [20] was inactive.
